Experimental data as given in ChEMBL document CHEMBL1134288, “Design and optimization of 20-O-linked camptothecin glycoconjugates as anticancer agents” (J Med Chem, 2001).

Key:
SW480 = assay: In vitro cytotoxic activity against human colon cancer cell line SW480 using MTT growth inhibition assay; format: functional, cell-based
Method in brief: (§1)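 Cells were grown in RPMI 1640 with 10% FCS, trypsinized at confluence and plated at 50,000 cells/mL, then left 1 day. Compounds in DMSO or water were added, and growth was read 6 days later by MTT (5 mg/mL stock, 5 h at 37 °C). Formazan was dissolved in 2-propanol/water and absorbance read at 595 nm; IC50 was derived from this read-out.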

B16-F10 = assay: In vitro cytotoxic activity against murine melanoma cell line B16F10 using MTT growth inhibition assay; format: functional, cell-based; conditions: Mus musculus
Method in brief: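 This murine melanoma line was grown in RPMI 1640 with 10% FCS, trypsinized at confluence and seeded at 20,000 cells/mL, then left 1 day. Compounds in DMSO or water were added. After 6 days, MTT (5 mg/mL stock) was added for 5 h at 37 °C, formazan was dissolved in 2-propanol/water, and absorbance was read at 595 nm to give IC50.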

HT-29 = assay: In vitro cytotoxic activity against human colon cancer cell line HT-29 using MTT growth inhibition assay; format: functional, cell-based; method in brief: as §1
Homo sapiens [1] = species on record: Homo sapiens; assay: In vitro No effect conc (NOEC) with respect to elevated levels of Lactate dehydrogenase (LDH) using primary hepatocytes of human; format: functional, Hepatocyte
Method in brief: (§2)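 Primary hepatocytes were isolated by two-step liver perfusion: first an EGTA (0.5 mM)/HEPES buffer, then a HEPES (pH 7.4) buffer with CaCl2 and collagenase type IV. Cells were cultured in collagen sandwich gels in supplemented medium with 10% FCS, then given 48 h adaptation. DMSO stocks (3 mM) were diluted in medium. Treatment ran 1-7 days with daily medium change, and ALT, AST and LDH were read in the supernatant.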

Canis familiaris [2] = species on record: Canis familiaris; assay: In vitro No effect conc (NOEC) with respect to elevated levels of alanine aminotransferase (ALT) using primary hepatocytes of dog; format: functional, Canis lupus familiaris, Hepatocyte; method in brief: as §2
Homo sapiens [3] = species on record: Homo sapiens; assay: In vitro No effect conc (NOEC) with respect to elevated levels of alanine aminotransferase (ALT) using primary hepatocytes of human; format: functional, Hepatocyte; method in brief: as §2
Rattus norvegicus [4] = species on record: Rattus norvegicus; assay: In vitro No effect conc (NOEC) with respect to elevated levels of Lactate dehydrogenase (LDH) using primary hepatocytes of rat; format: functional, Hepatocyte; method in brief: as §2
Canis familiaris [5] = species on record: Canis familiaris; assay: In vitro No effect conc (NOEC) with respect to elevated levels of aspartate aminotransferase (AST) using primary hepatocytes of dog; format: functional, Canis lupus familiaris, Hepatocyte; method in brief: as §2
Rattus norvegicus [6] = species on record: Rattus norvegicus; assay: In vitro No effect conc (NOEC) with respect to elevated levels of alanine aminotransferase (ALT) using primary hepatocytes of rat; format: functional, Hepatocyte; method in brief: as §2
Rattus norvegicus [7] = species on record: Rattus norvegicus; assay: In vitro No effect conc (NOEC) with respect to elevated levels of aspartate aminotransferase (AST) using primary hepatocytes of rat; format: functional, Hepatocyte; method in brief: as §2
Homo sapiens [8] = species on record: Homo sapiens; assay: In vitro No effect conc (NOEC) with respect to elevated levels of aspartate aminotransferase (AST) using primary hepatocytes of human; format: functional, Hepatocyte; method in brief: as §2
Canis familiaris [9] = species on record: Canis familiaris; assay: In vitro No effect conc (NOEC) with respect to elevated levels of Lactate dehydrogenase (LDH) using primary hepatocytes of dog; format: functional, Canis lupus familiaris, Hepatocyte; method in brief: as §2

SMILES | IC50 (SW480) | IC50 (B16-F10) | IC50 (HT-29) | NOEC (Homo sapiens [1]) | NOEC (Canis familiaris [2]) | NOEC (Homo sapiens [3]) | NOEC (Rattus norvegicus [4]) | NOEC (Canis familiaris [5]) | NOEC (Rattus norvegicus [6]) | NOEC (Rattus norvegicus [7]) | NOEC (Homo sapiens [8]) | NOEC (Canis familiaris [9])
CC[C@@]1(OC(=O)C(NC(=O)[C@H](CCCN=C(N)N)/N=C(\S)Nc2ccc(O[C@H]3O[C@@H](C)[C@@H](O)[C@@H](OC)[C@@H]3O)cc2)C(C)C)C(=O)OCc2c1cc1n(c2=O)Cc2cc3ccccc3nc2-1 (stereo partly specified) | 170 nM | 400 nM | 100 nM |  |  |  |  |  |  |  |  | 
CC[C@@]1(O)C(=O)OCc2c1cc1n(c2=O)Cc2cc3c(CN(C)C)c(O)ccc3nc2-1.Cl [TOPOTECAN HYDROCHLORIDE] |  |  |  | 10 µM | 1 µM | 0.1 µM | 1 µM | 0.1 µM | 0.1 µM | 0.1 µM | 1 µM | 1 µM
CC[C@@]1(OC(=O)C(NC(=O)[C@H](Cc2c[nH]cn2)/N=C(\S)Nc2ccc(O[C@H]3O[C@@H](C)[C@@H](O)[C@@H](OC)[C@@H]3O)cc2)C(C)C)C(=O)OCc2c1cc1n(c2=O)Cc2cc3ccccc3nc2-1 (stereo partly specified) | 170 nM | 250 nM | 60 nM | 30 µM | 10 µM | 30 µM | 10 µM | 10 µM | 10 µM | 10 µM | 30 µM | 10 µM
CC[C@@]1(OC(=O)CNC(=O)[C@H](Cc2c[nH]cn2)/N=C(\S)Nc2ccc(O[C@H]3O[C@@H](C)[C@@H](O)[C@@H](OC)[C@@H]3O)cc2)C(=O)OCc2c1cc1n(c2=O)Cc2cc3ccccc3nc2-1 | 15 nM | 30 nM | 10 nM |  |  |  |  |  |  |  |  | 
CC[C@@]1(OC(=O)CNC(=O)[C@H](CCCCN)/N=C(\S)Nc2ccc(O[C@H]3O[C@@H](C)[C@@H](O)[C@@H](OC)[C@@H]3O)cc2)C(=O)OCc2c1cc1n(c2=O)Cc2cc3ccccc3nc2-1 | 30 nM | 50 nM | 10 nM |  |  |  |  |  |  |  |  | 
CC[C@@]1(OC(=O)[C@H](NC(=O)[C@H](Cc2c[nH]cn2)/N=C(\S)Nc2ccc(O[C@H]3O[C@@H](C)[C@@H](O)[C@@H](OC)[C@@H]3O)cc2)C(C)C)C(=O)OCc2c1cc1n(c2=O)Cc2cc3ccccc3nc2-1 | 230 nM | 600 nM | 160 nM |  |  |  |  |  |  |  |  | 
CC[C@@]1(OC(=O)C(NC(=O)[C@H](CCCCN)/N=C(\S)Nc2ccc(O[C@H]3O[C@@H](C)[C@@H](O)[C@@H](OC)[C@@H]3O)cc2)C(C)C)C(=O)OCc2c1cc1n(c2=O)Cc2cc3ccccc3nc2-1 (stereo partly specified) | 170 nM | 700 nM | 150 nM | 30 µM | 10 µM | 30 µM | 30 µM | 30 µM | 30 µM | 30 µM | 30 µM | 30 µM
CC[C@@]1(OC(=O)[C@H](NC(=O)[C@H](CCCCN)/N=C(\S)Nc2ccc(O[C@H]3O[C@@H](C)[C@@H](O)[C@@H](OC)[C@@H]3O)cc2)C(C)C)C(=O)OCc2c1cc1n(c2=O)Cc2cc3ccccc3nc2-1 | 150 nM | 600 nM | 120 nM |  |  |  |  |  |  |  |  | 
CC[C@@]1(OC(=O)[C@H](NC(=O)[C@H](CCCN=C(N)N)/N=C(\S)Nc2ccc(O[C@H]3O[C@@H](C)[C@@H](O)[C@@H](OC)[C@@H]3O)cc2)C(C)C)C(=O)OCc2c1cc1n(c2=O)Cc2cc3ccccc3nc2-1 | 110 nM | 400 nM | 100 nM |  |  |  |  |  |  |  |  | 
